Test system: Fibroblast
Test: Multiplex assay against human fibroblast
Type: toxicity, cell-based
Outline: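 Hoechst33342, BioTracker Green Microtubule Cytoskeleton Dye, MitoTracker Red and Annexin V Alexa Fluor 680 were added to live cells at seeding, and imaging on a CQ1 microscope at 37°C and 5% CO2 followed compound addition. Gating by CellPathfinder machine learning separated cells into Hoechst high-intensity objects or normal cells, then normal cells into healthy, pyknosed or fragmented nuclei, then pyknosed cells into mitotic or apoptotic. Per cents of healthy-nucleus cells are reported for the tubulin, mitochondrial-mass and membrane-permeability phenotypes.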

[1] = 12 h, 1 µM, compound concentration 1 uM, replicate 1
[2] = 12 h, 1 µM, compound concentration 1 uM, replicate 2
[3] = 12 h, 10 µM, compound concentration 10 uM, replicate 1
[4] = 12 h, 10 µM, compound concentration 10 uM, replicate 2
[5] = 24 h, 1 µM, compound concentration 1 uM, replicate 1
[6] = 24 h, 1 µM, compound concentration 1 uM, replicate 2
[7] = 24 h, 10 µM, compound concentration 10 uM, replicate 1
[8] = 24 h, 10 µM, compound concentration 10 uM, replicate 2
[9] = 48 h, 1 µM, compound concentration 1 uM, replicate 1
[10] = 48 h, 1 µM, compound concentration 1 uM, replicate 2
[11] = 48 h, 10 µM, compound concentration 10 uM, replicate 1
[12] = 48 h, 10 µM, compound concentration 10 uM, replicate 2

Cc1cc(O)c(-c2ccc([C@@H](C)CN(C)C)cc2)c2c1[nH]c(=O)c1sccc12
Population Apoptotic (%) [1]: 59%
Population Fragmented Nuclei (%) [1]: 12%
Population Healthy Nuclei (%) [1]: 67%
Population Hoechst High Intensity Objects (%) [1]: 7%
Population Membrane Permeable-Phenotype (%) [1]: 1%
Population Mitochondria Different-Phenotype (%) [1]: 17%
Population Mitotic Cells (%) [1]: 40%
Population Normal (%) [1]: 92%
Population Pyknosed Nuclei (%) [1]: 20%
Population Tubulin-Different-Phenotype (%) [1]: 44%
Total Cell Count [1]: 145
Population Apoptotic (%) [2]: 50%
Population Fragmented Nuclei (%) [2]: 22%
Population Healthy Nuclei (%) [2]: 56%
Population Hoechst High Intensity Objects (%) [2]: 2%
Population Membrane Permeable-Phenotype (%) [2]: 4%
Population Mitochondria Different-Phenotype (%) [2]: 12%
Population Mitotic Cells (%) [2]: 50%
Population Normal (%) [2]: 97%
Population Pyknosed Nuclei (%) [2]: 21%
Population Tubulin-Different-Phenotype (%) [2]: 52%
Total Cell Count [2]: 115
Population Apoptotic (%) [3]: 69%
Population Fragmented Nuclei (%) [3]: 19%
Population Healthy Nuclei (%) [3]: 63%
Population Hoechst High Intensity Objects (%) [3]: 6%
Population Membrane Permeable-Phenotype (%) [3]: 0%
Population Mitochondria Different-Phenotype (%) [3]: 40%
Population Mitotic Cells (%) [3]: 30%
Population Normal (%) [3]: 93%
Population Pyknosed Nuclei (%) [3]: 16%
Population Tubulin-Different-Phenotype (%) [3]: 90%
Total Cell Count [3]: 146
Population Apoptotic (%) [4]: 70%
Population Fragmented Nuclei (%) [4]: 28%
Population Healthy Nuclei (%) [4]: 55%
Population Hoechst High Intensity Objects (%) [4]: 5%
Population Membrane Permeable-Phenotype (%) [4]: 2%
Population Mitochondria Different-Phenotype (%) [4]: 19%
Population Normal (%) [4]: 94%
Population Pyknosed Nuclei (%) [4]: 15%
Population Tubulin-Different-Phenotype (%) [4]: 80%
Total Cell Count [4]: 137
Population Apoptotic (%) [5]: 45%
Population Fragmented Nuclei (%) [5]: 11%
Population Healthy Nuclei (%) [5]: 66%
Population Hoechst High Intensity Objects (%) [5]: 7%
Population Membrane Permeable-Phenotype (%) [5]: 0%
Population Mitochondria Different-Phenotype (%) [5]: 27%
Population Mitotic Cells (%) [5]: 54%
Population Normal (%) [5]: 92%
Population Pyknosed Nuclei (%) [5]: 21%
Population Tubulin-Different-Phenotype (%) [5]: 73%
Total Cell Count [5]: 119
Population Apoptotic (%) [6]: 52%
Population Fragmented Nuclei (%) [6]: 28%
Population Healthy Nuclei (%) [6]: 54%
Population Hoechst High Intensity Objects (%) [6]: 9%
Population Membrane Permeable-Phenotype (%) [6]: 1%
Population Mitochondria Different-Phenotype (%) [6]: 10%
Population Mitotic Cells (%) [6]: 47%
Population Normal (%) [6]: 90%
Population Pyknosed Nuclei (%) [6]: 16%
Population Tubulin-Different-Phenotype (%) [6]: 56%
Total Cell Count [6]: 111
Population Apoptotic (%) [7]: 66%
Population Fragmented Nuclei (%) [7]: 11%
Population Healthy Nuclei (%) [7]: 65%
Population Hoechst High Intensity Objects (%) [7]: 3%
Population Membrane Permeable-Phenotype (%) [7]: 0%
Population Mitochondria Different-Phenotype (%) [7]: 42%
Population Mitotic Cells (%) [7]: 33%
Population Normal (%) [7]: 96%
Population Pyknosed Nuclei (%) [7]: 22%
Population Tubulin-Different-Phenotype (%) [7]: 87%
Total Cell Count [7]: 122
Population Apoptotic (%) [8]: 57%
Population Fragmented Nuclei (%) [8]: 30%
Population Healthy Nuclei (%) [8]: 51%
Population Hoechst High Intensity Objects (%) [8]: 8%
Population Membrane Permeable-Phenotype (%) [8]: 3%
Population Mitochondria Different-Phenotype (%) [8]: 34%
Population Mitotic Cells (%) [8]: 42%
Population Normal (%) [8]: 91%
Population Pyknosed Nuclei (%) [8]: 18%
Population Tubulin-Different-Phenotype (%) [8]: 81%
Total Cell Count [8]: 124
Population Apoptotic (%) [9]: 70%
Population Fragmented Nuclei (%) [9]: 19%
Population Healthy Nuclei (%) [9]: 55%
Population Hoechst High Intensity Objects (%) [9]: 7%
Population Membrane Permeable-Phenotype (%) [9]: 1%
Population Mitochondria Different-Phenotype (%) [9]: 26%
Population Mitotic Cells (%) [9]: 29%
Population Normal (%) [9]: 92%
Population Pyknosed Nuclei (%) [9]: 24%
Population Tubulin-Different-Phenotype (%) [9]: 70%
Total Cell Count [9]: 118
Population Apoptotic (%) [10]: 57%
Population Fragmented Nuclei (%) [10]: 31%
Population Healthy Nuclei (%) [10]: 48%
Population Hoechst High Intensity Objects (%) [10]: 9%
Population Membrane Permeable-Phenotype (%) [10]: 2%
Population Mitochondria Different-Phenotype (%) [10]: 20%
Population Mitotic Cells (%) [10]: 42%
Population Normal (%) [10]: 90%
Population Pyknosed Nuclei (%) [10]: 20%
Population Tubulin-Different-Phenotype (%) [10]: 62%
Total Cell Count [10]: 103
Population Apoptotic (%) [11]: 70%
Population Fragmented Nuclei (%) [11]: 17%
Population Healthy Nuclei (%) [11]: 53%
Population Hoechst High Intensity Objects (%) [11]: 10%
Population Membrane Permeable-Phenotype (%) [11]: 0%
Population Mitochondria Different-Phenotype (%) [11]: 53%
Population Mitotic Cells (%) [11]: 29%
Population Normal (%) [11]: 89%
Population Pyknosed Nuclei (%) [11]: 29%
Population Tubulin-Different-Phenotype (%) [11]: 89%
Total Cell Count [11]: 117
Population Apoptotic (%) [12]: 71%
Population Fragmented Nuclei (%) [12]: 39%
Population Healthy Nuclei (%) [12]: 43%
Population Hoechst High Intensity Objects (%) [12]: 7%
Population Mitochondria Different-Phenotype (%) [12]: 30%
Population Mitotic Cells (%) [12]: 28%
Population Normal (%) [12]: 92%
Population Pyknosed Nuclei (%) [12]: 16%
Population Tubulin-Different-Phenotype (%) [12]: 85%
Total Cell Count [12]: 136

COc1ccc2[nH]c(I)c(CCNC(C)=O)c2c1 [IODOMELATONIN]
Population Apoptotic (%) [1]: 53%
Population Fragmented Nuclei (%) [1]: 15%
Population Healthy Nuclei (%) [1]: 64%
Population Hoechst High Intensity Objects (%) [1]: 2%
Population Membrane Permeable-Phenotype (%) [1]: 4%
Population Mitochondria Different-Phenotype (%) [1]: 4%
Population Mitotic Cells (%) [1]: 46%
Population Normal (%) [1]: 97%
Population Pyknosed Nuclei (%) [1]: 19%
Population Tubulin-Different-Phenotype (%) [1]: 28%
Total Cell Count [1]: 137
Population Apoptotic (%) [2]: 32%
Population Fragmented Nuclei (%) [2]: 23%
Population Healthy Nuclei (%) [2]: 60%
Population Hoechst High Intensity Objects (%) [2]: 5%
Population Membrane Permeable-Phenotype (%) [2]: 7%
Population Mitochondria Different-Phenotype (%) [2]: 3%
Population Mitotic Cells (%) [2]: 68%
Population Normal (%) [2]: 94%
Population Pyknosed Nuclei (%) [2]: 15%
Population Tubulin-Different-Phenotype (%) [2]: 33%
Total Cell Count [2]: 173
Population Apoptotic (%) [3]: 35%
Population Fragmented Nuclei (%) [3]: 14%
Population Healthy Nuclei (%) [3]: 64%
Population Hoechst High Intensity Objects (%) [3]: 2%
Population Membrane Permeable-Phenotype (%) [3]: 2%
Population Mitochondria Different-Phenotype (%) [3]: 6%
Population Mitotic Cells (%) [3]: 64%
Population Normal (%) [3]: 97%
Population Pyknosed Nuclei (%) [3]: 21%
Population Tubulin-Different-Phenotype (%) [3]: 20%
Total Cell Count [3]: 148
Population Apoptotic (%) [4]: 30%
Population Fragmented Nuclei (%) [4]: 38%
Population Healthy Nuclei (%) [4]: 44%
Population Hoechst High Intensity Objects (%) [4]: 3%
Population Membrane Permeable-Phenotype (%) [4]: 5%
Population Mitochondria Different-Phenotype (%) [4]: 0%
Population Mitotic Cells (%) [4]: 69%
Population Normal (%) [4]: 96%
Population Pyknosed Nuclei (%) [4]: 17%
Population Tubulin-Different-Phenotype (%) [4]: 43%
Total Cell Count [4]: 157
Population Apoptotic (%) [5]: 62%
Population Fragmented Nuclei (%) [5]: 16%
Population Healthy Nuclei (%) [5]: 63%
Population Hoechst High Intensity Objects (%) [5]: 0%
Population Membrane Permeable-Phenotype (%) [5]: 0%
Population Mitochondria Different-Phenotype (%) [5]: 7%
Population Mitotic Cells (%) [5]: 37%
Population Normal (%) [5]: 99%
Population Pyknosed Nuclei (%) [5]: 20%
Population Tubulin-Different-Phenotype (%) [5]: 27%
Total Cell Count [5]: 134
Population Apoptotic (%) [6]: 57%
Population Fragmented Nuclei (%) [6]: 26%
Population Healthy Nuclei (%) [6]: 57%
Population Hoechst High Intensity Objects (%) [6]: 5%
Population Membrane Permeable-Phenotype (%) [6]: 6%
Population Mitotic Cells (%) [6]: 42%
Population Normal (%) [6]: 94%
Population Pyknosed Nuclei (%) [6]: 15%
Population Tubulin-Different-Phenotype (%) [6]: 39%
Total Cell Count [6]: 176
Population Apoptotic (%) [7]: 35%
Population Fragmented Nuclei (%) [7]: 16%
Population Healthy Nuclei (%) [7]: 58%
Population Hoechst High Intensity Objects (%) [7]: 2%
Population Membrane Permeable-Phenotype (%) [7]: 1%
Population Mitochondria Different-Phenotype (%) [7]: 4%
Population Mitotic Cells (%) [7]: 64%
Population Normal (%) [7]: 97%
Population Pyknosed Nuclei (%) [7]: 24%
Population Tubulin-Different-Phenotype (%) [7]: 30%
Total Cell Count [7]: 143
Population Apoptotic (%) [8]: 24%
Population Fragmented Nuclei (%) [8]: 38%
Population Healthy Nuclei (%) [8]: 41%
Population Hoechst High Intensity Objects (%) [8]: 4%
Population Membrane Permeable-Phenotype (%) [8]: 10%
Population Mitochondria Different-Phenotype (%) [8]: 1%
Population Mitotic Cells (%) [8]: 75%
Population Normal (%) [8]: 95%
Population Pyknosed Nuclei (%) [8]: 20%
Population Tubulin-Different-Phenotype (%) [8]: 40%
Total Cell Count [8]: 149
Population Apoptotic (%) [9]: 76%
Population Fragmented Nuclei (%) [9]: 16%
Population Healthy Nuclei (%) [9]: 64%
Population Hoechst High Intensity Objects (%) [9]: 3%
Population Membrane Permeable-Phenotype (%) [9]: 0%
Population Mitochondria Different-Phenotype (%) [9]: 4%
Population Mitotic Cells (%) [9]: 23%
Population Normal (%) [9]: 96%
Population Pyknosed Nuclei (%) [9]: 18%
Population Tubulin-Different-Phenotype (%) [9]: 22%
Total Cell Count [9]: 147
Population Apoptotic (%) [10]: 42%
Population Fragmented Nuclei (%) [10]: 30%
Population Healthy Nuclei (%) [10]: 55%
Population Hoechst High Intensity Objects (%) [10]: 4%
Population Membrane Permeable-Phenotype (%) [10]: 5%
Population Mitochondria Different-Phenotype (%) [10]: 0%
Population Mitotic Cells (%) [10]: 57%
Population Normal (%) [10]: 95%
Population Pyknosed Nuclei (%) [10]: 13%
Population Tubulin-Different-Phenotype (%) [10]: 40%
Total Cell Count [10]: 163
Population Apoptotic (%) [11]: 60%
Population Fragmented Nuclei (%) [11]: 29%
Population Healthy Nuclei (%) [11]: 56%
Population Hoechst High Intensity Objects (%) [11]: 7%
Population Membrane Permeable-Phenotype (%) [11]: 1%
Population Mitochondria Different-Phenotype (%) [11]: 1%
Population Mitotic Cells (%) [11]: 40%
Population Normal (%) [11]: 92%
Population Pyknosed Nuclei (%) [11]: 13%
Population Tubulin-Different-Phenotype (%) [11]: 22%
Total Cell Count [11]: 159
Population Apoptotic (%) [12]: 38%
Population Fragmented Nuclei (%) [12]: 48%
Population Healthy Nuclei (%) [12]: 38%
Population Hoechst High Intensity Objects (%) [12]: 2%
Population Membrane Permeable-Phenotype (%) [12]: 10%
Population Mitochondria Different-Phenotype (%) [12]: 5%
Population Mitotic Cells (%) [12]: 61%
Population Normal (%) [12]: 98%
Population Pyknosed Nuclei (%) [12]: 12%
Population Tubulin-Different-Phenotype (%) [12]: 57%
Total Cell Count [12]: 150
